Measured values: ChEMBL document CHEMBL1129983, “Synthesis and structure-activity relationships of carboxylated chalcones: a novel series of CysLT1 (LTD4) receptor antagonists” (J Med Chem, 1997)

These compounds were tested against T1, Cysteinyl leukotriene receptor 1 (Cavia porcellus) (UniProt Q2NNR5) (assay: Percent inhibition against Cysteinyl leukotriene D4 receptor in guinea pig lung membranes using [3H]LTD4 4 at 10 e-5 M). Details: Membrane.
T1 sequence (whole entry): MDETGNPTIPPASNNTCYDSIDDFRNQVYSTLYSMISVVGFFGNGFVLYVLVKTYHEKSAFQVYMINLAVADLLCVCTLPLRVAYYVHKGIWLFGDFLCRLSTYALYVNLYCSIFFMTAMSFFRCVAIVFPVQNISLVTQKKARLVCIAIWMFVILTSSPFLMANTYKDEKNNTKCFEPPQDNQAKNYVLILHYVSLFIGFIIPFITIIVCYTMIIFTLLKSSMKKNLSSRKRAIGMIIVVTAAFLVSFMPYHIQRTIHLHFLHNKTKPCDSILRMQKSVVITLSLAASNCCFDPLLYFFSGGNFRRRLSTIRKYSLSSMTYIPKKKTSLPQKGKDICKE
Format: cell membranes
Method in brief: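 Same [3H]LTD4 (0.2 nM) filtration binding with guinea pig lung membranes, PIPES pH 7.5, 22 °C, 30 min. Percent inhibition = (maximum binding − counts at highest drug concentration) / maximum binding × 100.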

| inhibition | SMILES |
| --- | --- |
| 9% | N#Cc1ccc(C(=O)/C=C/c2ccc(OCc3ccc4ccccc4n3)cc2)cc1 |
| 0% | O=C(O)c1ccc(O)c(C(=O)/C=C/c2ccccc2OCc2ccccc2)c1 |
| 16% | CCOC(=O)c1ccc(O)c(C(=O)/C=C/c2ccc(OCc3ccc4ccccc4n3)cc2)c1 |
| 4% | O=C(/C=C/c1ccc(OCc2ccc3ccccc3c2)cc1)c1cc(-c2nn[nH]n2)ccc1O |
| 23% | O=C(O)c1ccc(O)c(C(=O)/C=C/c2ccc(OCc3ccccc3)cc2)c1 |
| 7% | N#Cc1ccc(C(=O)/C=C/c2cccc(OCc3ccc4ccccc4n3)c2)cc1 |
| 38% | N#Cc1ccc(O)c(C(=O)/C=C/c2cccc(OCc3ccc4ccccc4n3)c2)c1 |
| 42% | CCCCOc1ccc(C(=O)O)cc1C(=O)/C=C/c1ccc(OCc2ccc3ccccc3n2)cc1 |
| 18% | O=C(O)c1ccc(O)c(C(=O)/C=C/c2ccccc2OCc2ccc3ccccc3n2)c1 |

These compounds were tested on Cavia porcellus (assay: Inhibition of LTD4 induced increase of vascular permeability after injection of 10 ng/site at […] intraperitoneally). Details: not given.
Format: functional

| SMILES | Inhibition |
| --- | --- |
| O=C(Nc1cccc2c(=O)cc(-c3nnn[nH]3)oc12)c1ccc(OCCCCc2ccccc2)cc1 | 100% |

These compounds were tested on Cavia porcellus (assay: Inhibition of LTD4 induced increase of vascular permeability after injection of 10 ng/site at 10 mg/kg intraperitoneally). Details: ip, route intraperitoneal.
Format: functional
Method in brief: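 Male Hartley guinea pigs (~300 g), fasted 24 h with water available, dosed ip at 10 mg/kg in 0.5% carboxymethylcellulose or saline. One hour later Evans blue 50 mg/kg iv, then LTD4 intradermally on the back. Dorsal skin removed 30 min later, dye extracted and quantified. Reported as percent inhibition versus control.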

| SMILES | inhibition in vivo at 10 mg/kg |
| --- | --- |
| O=C(O)c1cc(Cl)cc(C(=O)/C=C/c2cccc(/C=C/c3ccc4ccccc4n3)c2)c1O | < 10% |
| O=C(O)c1cccc(C(=O)/C=C/c2cccc(/C=C/c3ccc4ccccc4n3)c2)c1O | < 10% |
| O=C(/C=C/c1ccc(OCc2ccc3ccccc3n2)cc1)c1cc(-c2nn[nH]n2)ccc1O | 72% |

Organism: Cavia porcellus
Experiment: Inhibition of LTD4 induced contraction of guinea pig ileum
Format: functional
Details: not given
Method in brief: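 Male guinea pig ileum segments (2 cm), 20 mL organ bath, Tyrode's with atropine and pyrilamine (10⁻⁶ M each), 29 °C, 95% O2/5% CO2, 1.0 g resting tension, isotonic recording. Compounds in DMSO (10⁻⁵ to 3 × 10⁻⁹ M) preincubated 30 min; indomethacin 10⁻⁶ M added 10 min before 10⁻⁸ M LTD4. IC50 from percent inhibition across concentrations.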

| IC50 | SMILES |
| --- | --- |
| 190 nM | Cn1c(COc2ccc(/C=C/C(=O)c3cc(-c4nn[nH]n4)ccc3O)cc2)nc2ccccc21 |
| 360 nM | O=C(O)c1cc(Cl)cc(C(=O)/C=C/c2cccc(/C=C/c3ccc4ccccc4n3)c2)c1O |
| 52 nM | O=C(O)c1cccc(C(=O)/C=C/c2cccc(/C=C/c3ccc4ccccc4n3)c2)c1O |
| 46 nM | O=C(/C=C/c1cccc(/C=C/c2ccc3ccccc3n2)c1)c1cc(-c2nn[nH]n2)ccc1O |
| 23 nM | O=C(/C=C/c1cccc(/C=C/c2ccc3ccccc3n2)c1)c1cc(OCc2nn[nH]n2)ccc1O |
| 240 nM | O=C(/C=C/c1ccc(OCc2ccc3ccccc3n2)cc1)c1cc(-c2nn[nH]n2)ccc1O |

Organism: Cavia porcellus
Experiment: Inhibition of ovalbumin-induced contraction (10 ng/mL) of guinea pig trachea at 10 uM
Format: functional
Details: not given
Method in brief: (§1)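 Ovalbumin-sensitized male Hartley guinea pigs (2 mg ip, ≥2 weeks prior). Tracheal ring strips in Krebs with 3 µM indomethacin, 37 °C, 95% O2/5% CO2, 0.5 g tension, 60 min equilibration. Drug 10 µM preincubated 30 min, then ovalbumin challenge for 20–60 min, followed by 10 µM carbachol. Antigen response expressed as percent of the carbachol contraction.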

| SMILES | Inhibition |
| --- | --- |
| O=C(/C=C/c1cccc(/C=C/c2ccc3ccccc3n2)c1)c1cc(OCc2nn[nH]n2)ccc1O | 0% |
| CCCc1c(OCC(O)COc2ccc3c(=O)cc(C(=O)O)oc3c2CCC)ccc(C(C)=O)c1O (stereo not given) [FPL-55712] | 38% |

Organism: Cavia porcellus
Experiment: Inhibition of ovalbumin-induced contraction (10 ng/mL) of guinea pig trachea at 10 uM.
Format: functional
Details: not given
Method in brief: as §1

| SMILES | Inhibition |
| --- | --- |
| O=C(Nc1cccc2c(=O)cc(-c3nnn[nH]3)oc12)c1ccc(OCCCCc2ccccc2)cc1 | 80% |
| O=C(O)c1cccc(C(=O)/C=C/c2cccc(/C=C/c3ccc4ccccc4n3)c2)c1O | 0% |
| O=C(/C=C/c1ccc(OCc2ccc3ccccc3n2)cc1)c1cc(-c2nn[nH]n2)ccc1O | 52% |

What follows are compounds tested against Cysteinyl leukotriene receptor 1 (Cavia porcellus) (assay: Displacement of [3H]LTD4 from Cysteinyl leukotriene D4 receptor in guinea pig lung membranes). Details: not given.

| Kd | SMILES |
| --- | --- |
| 175 nM | O=C(O)COc1ccc(O)c(C(=O)/C=C/c2cccc(/C=C/c3ccc4ccccc4n3)c2)c1 |
| 828 nM | O=C(/C=C/c1cccc(/C=C/c2ccc3ccccc3n2)c1)c1cc(Cl)cc(-c2nn[nH]n2)c1O |
| 527 nM | CCOCCn1c(COc2ccc(/C=C/C(=O)c3cc(-c4nn[nH]n4)ccc3O)cc2)nc2ccccc21 |
| 196 nM | O=C(/C=C/c1ccc(OCc2ccc3ccc(Cl)cc3n2)cc1)c1cc(-c2nn[nH]n2)ccc1O |
| 8850 nM | CCOCCn1c(COc2cccc(/C=C/C(=O)c3cc(-c4nn[nH]n4)ccc3O)c2)nc2ccccc21 |
| 11100 nM | O=C(O)c1ccc(O)c(C(=O)/C=C/c2ccc3ccccc3n2)c1 |
| 449 nM | N#Cc1cc(Cl)cc(C(=O)/C=C/c2cccc(/C=C/c3ccc4ccccc4n3)c2)c1O |
| 2100 nM | O=C(O)c1cc(Br)cc(C(=O)/C=C/c2ccc(OCc3ccc4ccccc4n3)cc2)c1O |
| 732 nM | O=C(O)c1cc(Cl)cc(C(=O)/C=C/c2ccc(OCc3ccc4ccccc4n3)cc2)c1O |
| 140 nM | O=C(O)c1cc(F)cc(C(=O)/C=C/c2cccc(/C=C/c3ccc4ccccc4n3)c2)c1O |
| 928 nM | O=C(O)c1ccc(C(=O)/C=C/c2cccc(OCc3ccc4ccccc4n3)c2)c(O)c1 |
| 307 nM | O=C(O)c1cccc(C(=O)/C=C/c2ccc(OCc3ccc4ccccc4n3)cc2)c1O |
| 14800 nM | O=C(O)c1cc(Br)cc2c(=O)cc(-c3ccc4ccccc4n3)oc12 |
| 188 nM | COc1ccc(C(=O)O)cc1C(=O)/C=C/c1ccc(OCc2ccc3ccccc3n2)cc1 |
| 10500 nM | CCOCCn1c(COc2cccc(/C=C/C(=O)c3cc(Cl)cc(C(=O)O)c3O)c2)nc2ccccc21 |
| 396 nM | O=C(O)c1cc(F)cc(C(=O)/C=C/c2ccc(OCc3ccc4ccccc4n3)cc2)c1O |

| Kd | SMILES |
| --- | --- |
| 62400 nM | CCOCCn1c(COc2ccc(/C=C/C(=O)c3ccc(C(=O)O)cc3O)cc2)nc2ccccc21 |
| 200 nM | O=C(O)c1cccc(C(=O)/C=C/c2ccc(/C=C/c3ccc4ccccc4n3)cc2)c1O |
| 1210 nM | O=C(O)c1ccc(C(=O)/C=C/c2ccc(OCc3ccc4ccccc4n3)cc2)c(O)c1 |
| 4310 nM | N#Cc1ccc(O)c(C(=O)/C=C/c2ccc(OCc3ccc4ccccc4n3)cc2)c1 |
| 204 nM | O=C(O)COc1ccc(C(=O)/C=C/c2cccc(/C=C/c3ccc4ccccc4n3)c2)c(O)c1 |
| 26 nM | O=C(O)c1cccc(C(=O)/C=C/c2cccc(/C=C/c3ccc4ccccc4n3)c2)c1O |
| 205 nM | O=C(O)c1cc(Br)cc(C(=O)/C=C/c2cccc(OCc3ccc4ccccc4n3)c2)c1O |
| 208 nM | CC(C)(C)c1cc(C(=O)O)c(O)c(C(=O)/C=C/c2cccc(/C=C/c3ccc4ccccc4n3)c2)c1 |
| 209 nM | O=C(/C=C/c1cccc(OCc2ccc3ccccc3n2)c1)c1cc(-c2nn[nH]n2)ccc1O |
| 357 nM | COC(=O)c1ccc(OC)c(C(=O)/C=C/c2ccc(OCc3ccc4ccccc4n3)cc2)c1 |
| 21 nM | O=C(/C=C/c1cccc(/C=C/c2ccc3ccccc3n2)c1)c1cc(-c2nn[nH]n2)ccc1O |
| 19200 nM | O=C(/C=C/c1cccc(OCc2ccc3ccccc3c2)c1)c1cc(-c2nn[nH]n2)ccc1O |
| 239 nM | O=C(/C=C/c1ccc(/C=C/c2ccc3ccc(Cl)cc3n2)cc1)c1cc(-c2nn[nH]n2)ccc1O |
| 585 nM | O=C(O)c1ccc(O)c(C(=O)/C=C/c2ccc(/C=C/c3ccc4ccccc4n3)cc2)c1 |
| 233 nM | O=C(/C=C/c1ccc(OCc2nccs2)cc1)c1cc(-c2nn[nH]n2)ccc1O |
